From paper PMC5248591 (Journal of Clinical Pharmacology, 2016)
“And” between values parts separate entries of the source, which are not always exact repeats. Equal entries are not always repeated. Where two headings read alike, the source gives them in different places.

Columns and labels:
[1] = system: relapsed CLL; settings: cited from earlier work
[2] = system: LPS‐induced DC activation; experiment: Dendritic cell activation by LPS; type: cell-based, human; settings: in vitro; 1 μM in Figure 5C
In short: (§1)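 Cells (0.5 × 10⁶/well) were preincubated 1 h with test compound, then stimulated overnight with 1 μg/mL LPS or antibody-opsonized sheep RBCs. CD80/86 and MHCII were read by flow cytometry; values are % of vehicle, n = 5.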

[3] = SAD study: plasma and urine pharmacokinetics after a single oral dose; type: in vivo, human; settings: for Ae0‐96 / fe0‐96: urine, mean (SD); for Tmax / half-life / Cmax / AUC(0-t): human, plasma
[4] = system: PMA‐induced pERK Y204; experiment: Rat whole blood phospho‐flow: PMA‐induced pERK Y204; type: cell-based; settings: 5 μM
[5] = system: CD3/CD28‐induced T‐cell activation (ZAP70‐dependent); experiment: T‐cell activation; type: cell-based, human; settings: MAD, steady state after 10 once‐daily doses
[6] = system: BCR/LYN‐mediated pSYK Y352; experiment: BCR signaling specificity control, pSYK Y352 in B cells, whole blood; type: cell-based, human
[7] = system: FcγR‐mediated DC activation; experiment: Dendritic cell activation by opsonized sheep red blood cells; type: cell-based, human; settings: immature DCs from healthy donors, in vitro
In short: as §1

[8] = system: fMLP‐mediated basophil degranulation; experiment: fMLP‐induced basophil degranulation; type: cell-based, human
[9] = system: PMA/PKC‐induced B‐cell activation; experiment: PMA‐induced B‐cell activation; type: cell-based, human
[10] = system: opRBC‐induced (FcγR) neutrophil ROS generation; experiment: Neutrophil oxidative burst induced by opRBC in whole blood in vitro; type: cell-based, human
[11] = system: ZAP70; settings: read-out: ZAP70 IC50; purified kinase assay; cited from earlier work
[12] = type: in vivo, human; settings: for Fluctuation / Ae0‐24 / fe0‐24 / t1/2 / Cmax: mean (SD); for Ae0‐24 / fe0‐24: urine; for CL renal: urine and plasma
[13] = system: PMA‐induced T‐cell activation (PKC‐dependent); experiment: T‐cell activation; type: cell-based, human; settings: MAD, steady state after 10 once‐daily doses
[14] = Safety and tolerability, MAD study; type: in vivo, human
[15] = Safety and tolerability, SAD study
[16] = system: hind‐paw inflammation; settings: rat CIA, p < 0.05, cited from earlier work
[17] = system: PMA/PKC‐mediated pERK Y204; experiment: PMA‐induced pERK Y204 in B cells, specificity control, whole blood; type: cell-based, human; settings: SAD 200‐ and 300‐mg cohorts combined
[18] = system: DLBCL; settings: phase 2 study in DLBCL; cited from earlier work
[19] = system: serum levels of CCL3 and CCL4; settings: cited from earlier work
[20] = SAD 200‐ and 300‐mg cohorts combined
[21] = MAD, all dose levels, data not shown

c1cn2cc(-c3ccc4cn[nH]c4c3)nc(Nc3ccc(N4CCOCC4)cc3)c2n1 [GS9973]
Duration of response ([1]; majority of responding patients): greater than 6 months | patients achieving decreased adenopathy ([1]; phase 2, relapsed CLL): 94.5% | patients having experienced a partial response ([1]; phase 2, relapsed CLL): 61.5%

CC(=O)O.NC(=O)c1cnc(N[C@@H]2CCCC[C@@H]2N)nc1Nc1cccc(-n2nccn2)c1 [PRT062607, 4‐((3‐(2H‐1,2,3‐triazol‐2‐yl)phenyl)amino)‐2‐(((1R,2S)‐2‐aminocyclohexyl)amino)pyrimidine‐5‐carboxamide acetate]
inhibition of LPS‐induced DC activation [2]: No inhibition | Intersubject variability (%CV) of Cmax and AUClast ([3]; SAD, 6 out of 7 dose cohorts): < 40% | Ae0‐96 ([3]; SAD, single oral 30 mg): 0.4 (0.3) mg | fe0‐96 ([3]; SAD, single oral 30 mg): 1.5 (0.9) % | Ae0‐96 ([3]; SAD, single oral 100 mg): 2.4 (0.5) mg | fe0‐96 ([3]; SAD, single oral 100 mg): 2.4 (0.5) % | Ae0‐96 ([3]; SAD, single oral 200 mg): 4.3 (0.8) mg | fe0‐96 ([3]; SAD, single oral 200 mg): 2.2 (0.4) % | Ae0‐96 ([3]; SAD, single oral 300 mg): 7.0 (2.0) mg | fe0‐96 ([3]; SAD, single oral 300 mg): 2.3 (0.7) % | Ae0‐96 ([3]; SAD, single oral 400 mg): 20.2 (14.3) mg | fe0‐96 ([3]; SAD, single oral 400 mg): 5.1 (3.6) % | Tmax ([3]; oral): 1 to 4 h | half-life ([3]; oral): 57 to 94 h | Cmax ([3]; po, 3 mg): 1.5 ng/mL | Tmax ([3]; po, 3 mg): 1 h | AUC(0-t) ([3]; po, 10 mg): 150 ng·h/mL | Cmax ([3]; po, 10 mg): 10.5 ng/mL | Tmax ([3]; po, 10 mg): 1 h | half-life ([3]; po, 10 mg): 57.1 h | AUC(0-t) ([3]; po, 30 mg): 878 ng·h/mL | Cmax ([3]; po, 30 mg): 42.9 ng/mL | Tmax ([3]; po, 30 mg): 1 h | half-life ([3]; po, 30 mg): 56.7 h | AUC(0-t) ([3]; po, 100 mg): 5400 ng·h/mL | Cmax ([3]; po, 100 mg): 263 ng/mL | Tmax ([3]; po, 100 mg): 2 h | half-life ([3]; po, 100 mg): 69.8 h | AUC(0-t) ([3]; po, 200 mg): 13700 ng·h/mL | Cmax ([3]; po, 200 mg): 629 ng/mL | Tmax ([3]; po, 200 mg): 2 h | half-life ([3]; po, 200 mg): 77.2 h | AUC(0-t) ([3]; po, 300 mg): 11800 ng·h/mL | Cmax ([3]; po, 300 mg): 558 ng/mL | Tmax ([3]; po, 300 mg): 2.1 h | half-life ([3]; po, 300 mg): 93.8 h | AUC(0-t) ([3]; po, 400 mg): 22300 ng·h/mL | Cmax ([3]; po, 400 mg): 996 ng/mL | Tmax ([3]; po, 400 mg): 4 h | half-life ([3]; po, 400 mg): 65.1 h | inhibition of PMA‐induced pERK Y204 [4]: inability | effect on CD3/CD28‐induced T‐cell activation [5]: no effect | inhibition of BCR‐mediated pSYK Y352 [6, 20]: No consistent inhibition | inhibition of LYN‐mediated pSYK ([6]; SAD study, versus plasma concentration): No concentration‐dependent inhibition | effect on FcγR‐mediated (opRBC) DC activation, surface CD80/86 and MHCII [7]: inhibited | effect on fMLP stimulation (SYK‐independent) [8, 21]: no effect | inhibition of fMLP‐mediated basophil degranulation [8, 20]: No inhibition | effect on PMA stimulation (SYK‐independent) [9, 21]: no effect | inhibition of PMA‐induced B‐cell activation [9, 20]: no inhibition | opRBC‐induced ROS formation, concentration‐dependent ([10]; replicate experiments, different donors): inhibited | opRBC‐induced ROS generation ([10]; whole blood pretreated with 4 μM): completely abrogated | IC50 [11]: 1050 nM | Fluctuation ([12]; MAD day 10, 11 mg once daily): 90.7 (43.9) % | Tmax ([12]; MAD day 10, 11 mg once daily, median (min, max)): 1.5 (0.5, 2.0) Hours | Ae0‐24 ([12]; MAD day 10, 11 mg once daily): 0.4 (0.1) mg | fe0‐24 ([12]; MAD day 10, 11 mg once daily): 3.3 (1.3) % | Fluctuation ([12]; MAD day 10, 33 mg once daily): 88.0 (15.9) % | Tmax ([12]; MAD day 10, 33 mg once daily, median (min, max)): 1.5 (1.0, 2.1) Hours | Ae0‐24 ([12]; MAD day 10, 33 mg once daily): 1.3 (0.0) mg | fe0‐24 ([12]; MAD day 10, 33 mg once daily): 4.0 (0.1) % | Fluctuation ([12]; MAD day 10, 66 mg once daily): 98.8 (24.1) % | t1/2 ([12]; MAD day 10, 66 mg once daily): 61.3 Hours and 61.3 (10.2) Hours | Tmax ([12]; MAD day 10, 66 mg once daily, median (min, max)): 4.0 (2.0, 4.0) Hours | Ae0‐24 ([12]; MAD day 10, 66 mg once daily): 3.7 (0.6) mg | fe0‐24 ([12]; MAD day 10, 66 mg once daily): 5.6 (1.0) % | Fluctuation ([12]; MAD day 10, 110 mg once daily): 92.8 (30.7) % | t1/2 ([12]; MAD day 10, 110 mg once daily): 75.3 Hours and 75.3 (11.2) Hours | Tmax ([12]; MAD day 10, 110 mg once daily, median (min, max)): 3.0 (3.0, 6.0) Hours | Ae0‐24 ([12]; MAD day 10, 110 mg once daily): 6.96 (1.7) mg | fe0‐24 ([12]; MAD day 10, 110 mg once daily): 6.3 (1.5) % | intersubject variability (CV%) for exposure parameters ([12]; MAD steady state, all dose cohorts): ≤ 45% | steady state achieved ([12]; MAD, trough levels days 4, 7, 8, 9, 10): ≤ 7 days | Tmax ([12]; human, plasma, oral): 1.5 to 4 h | AUC ([12]; human, plasma, oral, 11 mg): 507 ng·h/mL | Cmax ([12]; human, plasma, oral, 11 mg, MAD day 10, 11 mg once daily): 32.6 ng/mL | AUC ([12]; human, plasma, oral, 33 mg): 1810 ng·h/mL | Cmax ([12]; human, plasma, oral, 33 mg, MAD day 10, 33 mg once daily): 118 ng/mL | AUC ([12]; human, plasma, oral, 66 mg): 4630 ng·h/mL | Cmax ([12]; human, plasma, oral, 66 mg, MAD day 10, 66 mg once daily): 317 ng/mL | AUC ([12]; human, plasma, oral, 110 mg): 8490 ng·h/mL | Cmax ([12]; human, plasma, oral, 110 mg, MAD day 10, 110 mg once daily): 557 ng/mL | CL renal ([12]; human, oral, 11 mg): 0.2 mL/min/kg | CL renal ([12]; human, oral, 33 mg): 0.2 mL/min/kg | CL renal ([12]; human, oral, 66 mg): 0.2 mL/min/kg | CL renal ([12]; human, oral, 110 mg): 0.2 mL/min/kg | effect on PMA‐induced T‐cell activation [13]: no effect | serious adverse events ([14]; 11 to 110 mg once daily for 10 days): no SAEs | AEs considered by the investigator related to the study drug ([14]; 71 of 96 AEs): 74% | number of AEs reported ([14]; all PRT062607 doses): 96 | subjects reporting AEs ([14]; all PRT062607 doses (13 subjects)): 54.2% | overall safety and tolerability ([15]; SAD and MAD, entire range of doses): safe and well tolerated | serious adverse events ([15]; SAD, 3 to 400 mg): no serious adverse events | number of reported TEAEs ([15]; SAD, 200‐mg dose group): 15 | subject incidence of TEAEs ([15]; SAD, 200‐mg dose group): 67% | number of reported TEAEs ([15]; SAD, 300‐mg dose group): 7 | subject incidence of TEAEs ([15]; SAD, 300‐mg dose group): 67% | number of reported TEAEs ([15]; SAD, 400‐mg dose group): 3 | subject incidence of TEAEs ([15]; SAD, 400‐mg dose group): 17% | moderate intensity TEAEs (dizziness, headache, musculoskeletal pain) ([15]; SAD, all PRT062607 doses): 3 | subjects with abdominal pain ([15]; SAD, all PRT062607 doses): 3 subjects | subjects with diarrhea ([15]; SAD, all PRT062607 doses): 3 subjects | subjects with dizziness ([15]; SAD, all PRT062607 doses): 3 subjects | subjects with headache ([15]; SAD, all PRT062607 doses): 6 subjects | subjects with nausea ([15]; SAD, all PRT062607 doses): 3 subjects | subjects with rhinitis ([15]; SAD, all PRT062607 doses): 2 subjects | number of TEAEs ([15]; SAD, all subjects receiving PRT062607): 37 | subjects reporting TEAEs ([15]; SAD, all subjects receiving PRT062607 (17/42)): 40% | % inhibition hind paw inflammation ([16]; 10 mg/kg): 55% | % inhibition hind paw inflammation ([16]; 15 mg/kg): 90% | inhibition of PMA‐mediated pERK Y204 [17]: No consistent inhibition

COc1cc(Nc2ncc(F)c(Nc3ccc4c(n3)N(COP(=O)(O)O)C(=O)C(C)(C)O4)n2)cc(OC)c1OC [fostamatinib]
overall response rate [18]: 3%

C=CC(=O)N1CCC[C@@H](n2nc(-c3ccc(Oc4ccccc4)cc3)c3c(N)ncnc32)C1 [ibrutinib]
inhibition of serum CCL3 and CCL4 markers [19]: > 90%
